Ends that are not written are not given here.
Experiments:
yeast primase [1] = test: GST pulldown with yeast primase; format: binding; conditions: mutation to alanine of Phe1463
In short: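 GST-Pol1 1453–1468, wild type or single alanine mutants, was expressed in E. coli BL21(DE3). An excess was bound to glutathione-Sepharose and washed in 25 mM HEPES pH 7.0, 250 mM KCl, 1% BSA, 0.1% NP-40, 1 mM TCEP. Beads were incubated with 20 μM yeast primase (Pri1(1–409)/Pri2(49–513)) for 2 h at 4 °C, then washed, ending with a BSA-free wash. Bound protein was read by SDS-PAGE with Coomassie staining.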

yeast primase [2] = test: Binding of pol1 C-terminal peptide to yeast primase; conditions: qualitative statement of abstract; method not given
human primase = target: T1, human primase (Homo sapiens, UniProt P49642+P49643); test: Fluorescence polarization; format: binding; conditions: 25 °C, 25 mM HEPES, pH 7.2, 250 mM KCl, 1 mM TCEP, 30 nM fluorescein-labeled peptide, mean of three independent experiments
T1 sequence (P49643 1-462): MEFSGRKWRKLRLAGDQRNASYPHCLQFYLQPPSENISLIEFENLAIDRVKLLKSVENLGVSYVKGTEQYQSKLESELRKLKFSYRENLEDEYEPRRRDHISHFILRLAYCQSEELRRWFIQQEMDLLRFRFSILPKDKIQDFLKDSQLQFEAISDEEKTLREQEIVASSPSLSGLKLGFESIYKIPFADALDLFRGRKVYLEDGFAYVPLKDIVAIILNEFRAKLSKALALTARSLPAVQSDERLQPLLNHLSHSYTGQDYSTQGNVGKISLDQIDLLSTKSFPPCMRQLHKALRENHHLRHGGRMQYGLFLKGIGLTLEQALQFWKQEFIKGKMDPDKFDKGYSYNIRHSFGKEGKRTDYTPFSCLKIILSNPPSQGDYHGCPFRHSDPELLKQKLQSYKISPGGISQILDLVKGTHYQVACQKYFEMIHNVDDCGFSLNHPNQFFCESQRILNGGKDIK
T1 sequence (P49642 1-420 K72A/M73A partner): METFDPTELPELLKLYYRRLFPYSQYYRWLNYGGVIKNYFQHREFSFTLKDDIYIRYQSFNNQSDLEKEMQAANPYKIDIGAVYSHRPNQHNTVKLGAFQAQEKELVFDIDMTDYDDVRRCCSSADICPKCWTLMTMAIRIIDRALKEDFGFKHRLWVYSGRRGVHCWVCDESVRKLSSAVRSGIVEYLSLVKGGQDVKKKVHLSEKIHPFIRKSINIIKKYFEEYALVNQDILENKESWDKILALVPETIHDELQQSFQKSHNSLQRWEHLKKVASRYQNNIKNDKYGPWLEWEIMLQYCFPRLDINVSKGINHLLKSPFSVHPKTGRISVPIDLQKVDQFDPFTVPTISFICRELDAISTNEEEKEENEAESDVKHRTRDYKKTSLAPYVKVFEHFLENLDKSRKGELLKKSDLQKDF
In short: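 Peptide was human pol α 1445–1462 (wild type or point mutant), synthesized with an N-terminal fluorescein. Human primase was His-Prim1(1–420; K72A/M73A) with Prim2(1–462), made in E. coli and purified by Co-NTA, heparin, TEV cleavage and gel filtration. Serial protein dilutions were read at λex 485/λem 520 nm, 200 flashes per well. Gain was set against fluorescein (35 mP). Curves were fitted by Monte Carlo fitting.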

Pol12 = test: Immunoprecipitation and immunoblotting, Pol12; format: cell-based, Saccharomyces cerevisiae; conditions: diploid yeast, anti-HA beads, native cell extracts, immunoblotting
Pri1-Pri2 primase = test: Analytical gel filtration, assembly with primase; format: binding, yeast; conditions: Superdex 200 10/300 GL, 14 μM complex, 25 mM HEPES, pH 7.2, 250 mM KCl, 5% glycerol, 0.5 mM TCEP; equimolar, 4 °C, 30 min
In short: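 Yeast primase Pri1(1–409)/His-Pri2(49–513) or the ΔCTD form Pri2(49–335), and Pol1 CTD(1263–1468)/His-Pol12(246–705), were expressed in E. coli Rosetta2(DE3). They were purified by Co-NTA, heparin, TEV tag cleavage and gel filtration. Equimolar partners were mixed for 30 min at 4 °C, and 100 μl was injected at 0.5 ml/min. Fractions were read by SDS-PAGE with Coomassie staining.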

Molecule: F1463A (GRRYVDMTSIADFMLN; also: GST fusion, N-terminal)
- interaction with primase (abstract summary, in vitro) (yeast primase [1]): abrogates the interaction with the primase

Molecule: GRRYVDMTSIFDFMLN [pol1 peptide]
- binding to primase (yeast primase [2]): binds primase with high affinity

Molecule: F1455A (GYSEVNLSKLAAGCAVKS; also: fluorescein label, position not given here)
- level of binding (human primase): did not display a measurable level of binding

B1: Pol1: wild-type catalytic subunit of yeast pol α (protein)
chain: MSSKSEKLEKLRKLQAARNGTSIDDYEGDESDGDRIYDEIDEKEYRARKRQELLHDDFVVDDDGVGYVDRGVEEDWREVDNSSSDEDTGNLASKDSKRKKNIKREKDHQITDMLRTQHSKSTLLAHAKKSQKKSIPIDNFDDILGEFESGEVEKPNILLPSKLRENLNSSPTSEFKSSIKRVNGNDESSHDAGISKKVKIDPDSSTDKYLEIESSPLKLQSRKLRYANDVQDLLDDVENSPVVATKRQNVLQDTLLANPPSAQSLADEEDDEDSDEDIILKRRTMRSVTTTRRVNIDSRSNPSTSPFVTAPGTPIGIKGLTPSKSLQSNTDVATLAVNVKKEDVVDPETDTFQMFWLDYCEVNNTLILFGKVKLKDDNCVSAMVQINGLCRELFFLPREGKTPTDIHEEIIPLLMDKYGLDNIRAKPQKMKYSFELPDIPSESDYLKVLLPYQTPKSSRDTIPSDLSSDTFYHVFGGNSNIFESFVIQNRIMGPCWLDIKGADFNSIRNASHCAVEVSVDKPQNITPTTTKTMPNLRCLSLSIQTLMNPKENKQEIVSITLSAYRNISLDSPIPENIKPDDLCTLVRPPQSTSFPLGLAALAKQKLPGRVRLFNNEKAMLSCFCAMLKVEDPDVIIGHRLQNVYLDVLAHRMHDLNIPTFSSIGRRLRRTWPEKFGRGNSNMNHFFISDICSGRLICDIANEMGQSLTPKCQSWDLSEMYQVTCEKEHKPLDIDYQNPQYQNDVNSMTMALQENITNCMISAEVSYRIQLLTLTKQLTNLAGNAWAQTLGGTRAGRNEYILLHEFSRNGFIVPDKEGNRSRAQKQRQNEENADAPVNSKKAKYQGGLVFEPEKGLHKNYVLVMDFNSLYPSIIQEFNICFTTVDRNKEDIDELPSVPPSEVDQGVLPRLLANLVDRRREVKKVMKTETDPHKRVQCDIRQQALKLTANSMYGCLGYVNSRFYAKPLAMLVTNKGREILMNTRQLAESMNLLVVYGDTDSVMIDTGCDNYADAIKIGLGFKRLVNERYRLLEIDIDNVFKKLLLHAKKKYAALTVNLDKNGNGTTVLEVKGLDMKRREFCPLSRDVSIHVLNTILSDKDPEEALQEVYDYLEDIRIKVETNNIRIDKYKINMKLSKDPKAYPGGKNMPAVQVALRMRKAGRVVKAGSVITFVITKQDEIDNAADTPALSVAERAHALNEVMIKSNNLIPDPQYYLEKQIFAPVERLLERIDSFNVVRLSEALGLDSKKYFRREGGNNNGEDINNLQPLETTITDVERFKDTVTLELSCPSCDKRFPFGGIVSSNYYRVSYNGLQCKHCEQLFTPLQLTSQIEHSIRAHISLYYAGWLQCDDSTCGIVTRQVSVFGKRCLNDGCTGVMRYKYSDKQLYNQLLYFDSLFDCEKNKKQELKPIYLPDDLDYPKEQLTESSIKALTEQNRELMETGRSVVQKYLNDCGRRYVDMTSIFDFMLN
modifications: left off: 6HA, end not stated, kept
- association with Pol12 (Pol12): all associated equally well with Pol12

B2: CTD-Pol12: yeast Pol1 (1263–1468) with His-tagged Pol12 (246–705) (protein)
chain 1: NLQPLETTITDVERFKDTVTLELSCPSCDKRFPFGGIVSSNYYRVSYNGLQCKHCEQLFTPLQLTSQIEHSIRAHISLYYAGWLQCDDSTCGIVTRQVSVFGKRCLNDGCTGVMRYKYSDKQLYNQLLYFDSLFDCEKNKKQELKPIYLPDDLDYPKEQLTESSIKALTEQNRELMETGRSVVQKYLNDCGRRYVDMTSIFDFMLN
chain 2: KFRTMRQNLQEASDVLDDQIESFTKIIQNHYKLSPNDFADPTIQSQSEIYAVGRIVPDSPTYDKFLNPESLSLETSRMGGVGRRVRLDLSQVNELSFFLGQIVAFKGKNANGDYFTVNSILPLPYPNSPVSTSQELQEFQANLEGSSLKVIVTCGPYFANDNFSLELLQEFIDSINNEVKPHVLIMFGPFIDITHPLIASGKLPNFPQFKTQPKTLDELFLKLFTPILKTISPHIQTVLIPSTKDAISNHAAYPQASLIRKALQLPKRNFKCMANPSSFQINEIYFGCSNVDTFKDLKEVIKGGTTSSRYRLDRVSEHILQQRRYYPIFPGSIRTRIKPKDVSTKKETNDMESKEEKVYEHISGADLDVSYLGLTEFVGGFSPDIMIIPSELQHFARVVQNVVVINPGRFIRATGNRGSYAQITVQCPDLEDGKLTLVEGEEPVYLHNVWKRARVDLIAS
modifications: left off: His tag, end not stated, cleaved
- complex formation with primase (Pri1-Pri2 primase): eluted as a single peak

Source: paper PMC3390648 (The Journal of Biological Chemistry, 2012)
